Activity calls are given as the source filed them. Cut-off read from the data, not from the text of the source, unless noted: active = inhibition above about 30%; inactive = the rest.

The viability is a read-out of living cells in per cent, often relative to untreated cells. For orientation: inhibition means the relative decrease from the control value, in per cent.

Experiment [1] can be described thus: Her2 expression decrease, cell viability multiplex – SKBR3 breast tumor cells, AlphaScreen, ATP viability, primary screen (AID 461;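 active = Her2 level under about 52% in both replicate screens, with viability over 70% of control, limit read from the data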;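 for Her2 level: lower value means less Her2 protein in the cells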;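 for viability: percent of carrier control wells set as 100% viability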). The settings on record: SKBR3 Her2 protein level, 18-24 h, measured here: SKBR3 viability, ATP luminescence, at 10 µM. A general note: Alpha assays give light when donor and acceptor beads are brought close together.
Experiment [2] concerns the target Receptor tyrosine-protein kinase erbB-2 (Homo sapiens) (UniProt P04626). Described as above. The note with it: 18-24 h, at 10 µM, stronger effect = lower value.
A short description of experiment [3]: reduced viability of SK-BR-3 breast cancer cells – cell-based, 24 h, human, pilot screen (AID 572;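 active = viability at or below 10% of carrier control in both of two separate runs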;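 note: compound exposure lasted between 18 and 24 h rather than exactly 24 h; 100% = carrier-treated control wells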). The settings on record: SK-BR-3 viability, CellTiter-Glo luminescence, at 10 µM, stronger effect = lower value.
Experiment [4] in a line: HUVEC growth inhibition – cell-based, human, primary screen (AID 575;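 active = viability at or below 30% in both replicate assays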;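 note: 100% = median of untreated cell wells with 0.1% DMSO on each plate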). The settings on record: HUVEC proliferation, CellTiter-Glo luminescence, 72 h; at 10 µM; stronger effect = lower value. Put shortly: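 Assay system: Primary human umbilical vein endothelial cells | Quantity: 1250 cells per well | Medium: Supplemented EBM, 2% fetal bovine serum | Detection: CellTiter-Glo luminescence measuring cellular ATP | Read-out: % viability vs DMSO wells | Plate: Collagen-coated 384-well format | Times: 72 h exposure, 37 °C, 5% CO2, 30 min RT equilibration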

A short description of experiment [5]: H69AR cell proliferation blockers – human, duplicate replicates, primary screen (AID 580;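 active = viability at or under a set limit in both replicates, limit being median viability minus 3 SD, cut at about 48% in these data, passing the limit was not always enough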;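 note: 100% = mean luminescence of untreated wells and 0% = no signal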). The settings on record: H69AR lung tumor cells viability, ATP luminescence, 72 h; at 10 µM; stronger effect = lower value.
A short description of experiment [6]: MRP1 drug-resistance reversers in H69AR cells – cell-based, doxorubicin co-treatment, pilot screen (AID 601;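 active = viability loss from added drug above about 55%, and viability with drug at most 40%, in both replicates, limit read from the data, passing the limit was not always enough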). The note with it: CellTiter-Glo, 72 h, at 10 µM; for differential viability (reversal): stronger effect = higher value.
Experiment [7] is described as follows: yeast transport mutant growth inhibition pilot in 384-well plates, post-Golgi transport modulator project (AID 636; in the data active = inhibition above about 31%). The settings on record: absorbance 615 nm, about 18 h, stronger effect = higher value.
Experiment [8] in a line: growth suppression of yeast trafficking mutant, preliminary HTS, modulators of trafficking downstream of Golgi apparatus project, 1536-format plate, OD 615 nm (AID 637). The settings on record: yeast transport mutant growth, absorbance 615 nm, 18 h; stronger effect = higher value.
Setting [9] is: H69AR cells + 2 uM doxorubicin, measured here: viability with 2 uM doxorubicin, stronger effect = lower value.
The mark [10] stands for this setting: H69AR cells, compound alone cytotoxicity.

Chain of Receptor tyrosine-protein kinase erbB-2 (Homo sapiens) (P04626 whole entry, looked up): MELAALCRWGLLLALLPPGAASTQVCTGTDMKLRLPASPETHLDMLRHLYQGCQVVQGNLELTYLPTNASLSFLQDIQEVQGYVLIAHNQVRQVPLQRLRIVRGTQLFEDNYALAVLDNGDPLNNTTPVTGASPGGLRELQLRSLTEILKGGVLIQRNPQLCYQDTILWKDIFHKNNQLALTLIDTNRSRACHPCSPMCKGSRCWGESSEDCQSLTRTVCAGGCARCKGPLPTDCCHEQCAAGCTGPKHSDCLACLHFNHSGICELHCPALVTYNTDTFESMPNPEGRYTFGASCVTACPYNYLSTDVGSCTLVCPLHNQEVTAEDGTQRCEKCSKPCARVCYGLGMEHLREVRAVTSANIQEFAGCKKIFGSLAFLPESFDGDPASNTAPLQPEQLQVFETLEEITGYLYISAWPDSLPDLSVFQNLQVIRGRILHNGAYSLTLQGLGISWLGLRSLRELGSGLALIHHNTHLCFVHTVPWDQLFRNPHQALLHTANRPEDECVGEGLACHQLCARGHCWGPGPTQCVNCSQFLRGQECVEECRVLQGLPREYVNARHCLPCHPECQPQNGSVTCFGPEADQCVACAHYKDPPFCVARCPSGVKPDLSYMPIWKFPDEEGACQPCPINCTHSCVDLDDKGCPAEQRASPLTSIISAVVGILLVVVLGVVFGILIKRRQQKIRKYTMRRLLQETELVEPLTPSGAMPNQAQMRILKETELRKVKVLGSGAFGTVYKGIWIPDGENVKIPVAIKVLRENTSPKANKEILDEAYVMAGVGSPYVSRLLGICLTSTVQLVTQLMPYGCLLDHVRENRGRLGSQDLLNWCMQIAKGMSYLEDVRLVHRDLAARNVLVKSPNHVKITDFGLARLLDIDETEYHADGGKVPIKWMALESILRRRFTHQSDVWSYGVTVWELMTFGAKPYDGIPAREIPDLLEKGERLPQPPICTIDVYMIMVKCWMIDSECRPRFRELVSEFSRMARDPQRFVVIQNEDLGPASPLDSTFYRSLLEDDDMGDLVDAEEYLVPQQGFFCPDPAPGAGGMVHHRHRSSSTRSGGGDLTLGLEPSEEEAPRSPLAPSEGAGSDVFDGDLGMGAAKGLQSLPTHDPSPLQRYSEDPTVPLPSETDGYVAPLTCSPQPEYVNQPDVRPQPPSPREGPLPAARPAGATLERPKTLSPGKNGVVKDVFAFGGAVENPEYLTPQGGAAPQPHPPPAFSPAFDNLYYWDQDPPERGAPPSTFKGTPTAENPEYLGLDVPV

For the compound `CCC(Sc1nc(-c2ccccc2)c(C#N)c(=O)[nH]1)C(=O)Nc1cc(C)on1` (stereo not given), the viability in experiment [1] was 90.5%; in experiment [3], 90.5% (inactive); in experiment [4], 83% (inactive); in experiment [5] it was 101% (inactive); in experiment [6] (setting [9]), 101%; in experiment [6] (setting [10]), 101%. Besides, in experiment [2], the Her2 level is 111% (inactive). Moreover, in experiment [6] (H69AR cells + 2 uM doxorubicin), the differential viability (reversal) is 0.62% (inactive). Also, the results for the inhibition in experiment [7] and in experiment [8] were -1.54% (inactive) and -8.67% (inactive), respectively.
For `Cc1ccc(S(=O)(=O)N2CCOCC2)cc1C(=O)Nc1ccccn1`, the viability in experiment [1] is 87%; in experiment [3] it was 87% (inactive); in experiment [4] it was 110% (inactive); in experiment [5], 93.8% (inactive); in experiment [6] (setting [9]), 86.1%; in experiment [6] (setting [10]) it was 93.8%. In experiment [2], the Her2 level is 83% (inactive). Moreover, the differential viability (reversal) in experiment [6] (H69AR cells + 2 uM doxorubicin) was 7.62% (inactive). Further, the inhibition in experiment [7] was -6.76% (inactive); in experiment [8], -3.17% (inactive).
`CC(C(=O)c1ccccc1)n1cnc2ccccc2c1=O` (stereo not given): the viability in experiment [1] was 94.5%; in experiment [3] it was 94.5% (inactive); in experiment [4] it was 86.6% (inactive); in experiment [5], 89.6% (inactive); in experiment [6] (setting [9]), 80.5%; in experiment [6] (setting [10]), 89.6%. Moreover, in experiment [2], the Her2 level is 87% (inactive). Besides, the differential viability (reversal) in experiment [6] (H69AR cells + 2 uM doxorubicin) was 9.12% (inactive). The inhibition in experiment [7] is -5.73% (inactive); in experiment [8], 2.42% (inactive).
For `O=C(N1CCOCC1)N1CCC(NC(=O)C23CC4CC(CC(C4)C2)C3)CC1`, the viability is 90% in experiment [1]; 90% (inactive) in experiment [3]; 99.6% (inactive) in experiment [4]; 98.8% (inactive) in experiment [5]; 90.4% in experiment [6] (setting [9]); 98.8% in experiment [6] (setting [10]). Further, the Her2 level in experiment [2] was 88% (inactive). In addition, in experiment [6] (H69AR cells + 2 uM doxorubicin), the differential viability (reversal) was 8.44% (inactive). The results for the inhibition in experiment [7] and in experiment [8] were -6% (inactive) and 4.84% (inactive), respectively.
As for `CCOc1nc2ccccc2nc1NS(=O)(=O)c1ccccc1`, the viability is 83% in experiment [1]; 83% (inactive) in experiment [3]; 91.3% (inactive) in experiment [4]; 88.5% (inactive) in experiment [5]; 88% in experiment [6] (setting [9]); 88.5% in experiment [6] (setting [10]). Further, the Her2 level in experiment [2] was 75% (inactive). Besides, the differential viability (reversal) in experiment [6] (H69AR cells + 2 uM doxorubicin) is 0.49% (inactive). Moreover, the inhibition was -2.24% (inactive) in experiment [7] and 3.82% (inactive) in experiment [8].
For the compound `O=C(c1ccccc1)c1ccncc1`, the viability in experiment [1] is 100%; in experiment [3], 100% (inactive); in experiment [4], 100% (inactive); in experiment [5], 92.4% (inactive); in experiment [6] (setting [9]) it was 96%; in experiment [6] (setting [10]) it was 92.4%. For the same compound, the Her2 level in experiment [2] is 76.5% (inactive). Moreover, the differential viability (reversal) in experiment [6] (H69AR cells + 2 uM doxorubicin) was -3.62% (inactive). The figures for the inhibition in experiment [7] and in experiment [8] were -6.05% (inactive) and 5.33% (inactive), respectively.
In the case of `Cc1ccc(CN2C(=O)CCC2C(=O)NCC2CCCO2)cc1` (stereo not given), the viability in experiment [1] was 90%; in experiment [3], 90% (inactive); in experiment [4], 82.8% (inactive); in experiment [5], 103% (inactive); in experiment [6] (setting [9]), 97.3%; in experiment [6] (setting [10]), 103%. The Her2 level in experiment [2] was 81% (inactive). In experiment [6] (H69AR cells + 2 uM doxorubicin), the differential viability (reversal) was 5.64% (inactive). The results for the inhibition in experiment [7] and in experiment [8] were -1.45% (inactive) and 3.55% (inactive), respectively.
On to `Cc1ccc2[nH]c3c(c2c1)CCc1cn[nH]c1-3`, for which the viability in experiment [1] is 132%; in experiment [3], 132% (inactive); in experiment [4], 66.4% (inactive); in experiment [5], 38.4% (active); in experiment [6] (setting [9]), 56.7%; in experiment [6] (setting [10]), 38.4%. The Her2 level in experiment [2] was 68% (inactive). Further, the differential viability (reversal) in experiment [6] (H69AR cells + 2 uM doxorubicin) was -18.3% (inactive). The values for the inhibition in experiment [7] and in experiment [8] were -0.8% (inactive) and -8.23% (inactive), respectively.
For the compound `CCN(CC)c1ccc(NC(=O)CN2CCN(CC(=O)Nc3ccccc3F)CC2)cc1`, the viability in experiment [1] is 81.5%; in experiment [3] it was 81.5% (inactive); in experiment [4] it was 80.2% (inactive); in experiment [5] it was 99.6% (inactive); in experiment [6] (setting [9]), 88.6%; in experiment [6] (setting [10]), 99.6%. Also, the Her2 level in experiment [2] was 93.5% (inactive). Further, the differential viability (reversal) in experiment [6] (H69AR cells + 2 uM doxorubicin) is 11% (inactive). Moreover, the inhibition in experiment [7] is -3.95% (inactive); in experiment [8] it was -1.33% (inactive).
Take `COc1cc2[nH]c(=O)c(C(=O)NCCCN3CCCCC3)c(O)c2cc1OC`: the viability is 99.5% in experiment [1]; 99.5% (inactive) in experiment [3]; 99.5% (inactive) in experiment [4]; 98.7% (inactive) in experiment [5]; 91.1% in experiment [6] (setting [9]); 98.7% in experiment [6] (setting [10]). Besides, in experiment [2], the Her2 level is 99% (inactive). In addition, the differential viability (reversal) in experiment [6] (H69AR cells + 2 uM doxorubicin) was 7.58% (inactive). Further, the results for the inhibition in experiment [7] and in experiment [8] were -6.35% (inactive) and 1.11% (inactive), respectively.
Regarding `Cc1nnc2sc(-c3cccc(NC(=O)c4cccnc4)c3)nn12`, the viability was 87.5% in experiment [1]; 87.5% (inactive) in experiment [3]; 90.2% (inactive) in experiment [4]; 87.8% (inactive) in experiment [5]; 96.7% in experiment [6] (setting [9]); 87.8% in experiment [6] (setting [10]). In addition, in experiment [2], the Her2 level was 104% (inactive). The differential viability (reversal) in experiment [6] (H69AR cells + 2 uM doxorubicin) was -8.91% (inactive). Moreover, the inhibition in experiment [7] was -2.7% (inactive); in experiment [8], 36.7% (active).
For the compound `CCN(CCO)C1CC(=O)N(c2ccccc2C)C1=O` (stereo not given), the viability in experiment [1] is 95%; in experiment [3] it was 95% (inactive); in experiment [4], 105% (inactive); in experiment [5], 101% (inactive); in experiment [6] (setting [9]), 76.7%; in experiment [6] (setting [10]) it was 101%. For the same compound, the Her2 level in experiment [2] was 93.5% (inactive). For the same compound, the differential viability (reversal) in experiment [6] (H69AR cells + 2 uM doxorubicin) was 24.2% (inactive). Also, the inhibition was -9.46% (inactive) in experiment [7] and -2% (inactive) in experiment [8].
As to `Cc1nc2ccc(NC(=O)N3CCC(c4ccccc4)C3)cc2nc1C` (stereo not given), the viability was 101% in experiment [1]; 101% (inactive) in experiment [3]; 57.7% (inactive) in experiment [4]; 74.8% (inactive) in experiment [5]; 65.4% in experiment [6] (setting [9]); 74.8% in experiment [6] (setting [10]). Also, in experiment [2], the Her2 level was 93.5% (inactive). Moreover, the differential viability (reversal) in experiment [6] (H69AR cells + 2 uM doxorubicin) is 9.41% (inactive). The inhibition was -4.21% (inactive) in experiment [7] and -1.43% (inactive) in experiment [8].
Turning to `CC(=O)c1cc(C#N)c(SCC(=O)OC(C)C)nc1C`, the viability in experiment [1] is 102%; in experiment [3], 102% (inactive); in experiment [4] it was 88% (inactive); in experiment [5], 61.2% (inactive); in experiment [6] (setting [9]) it was 37.9%; in experiment [6] (setting [10]), 61.2%. In addition, the Her2 level in experiment [2] was 80.5% (inactive). Further, in experiment [6] (H69AR cells + 2 uM doxorubicin), the differential viability (reversal) was 23.3% (inactive). The inhibition in experiment [7] is -7.03% (inactive); in experiment [8], 5.67% (inactive).
For the compound `c1cncc(-c2nnc3sc(-c4ccco4)nn23)c1`, the viability was 118% in experiment [1]; 118% (inactive) in experiment [3]; 99.5% (inactive) in experiment [4]; 91.5% (inactive) in experiment [5]; 98.3% in experiment [6] (setting [9]); 91.5% in experiment [6] (setting [10]). In experiment [2], the Her2 level was 106% (inactive). Besides, in experiment [6] (H69AR cells + 2 uM doxorubicin), the differential viability (reversal) is -6.86% (inactive). Also, the figures for the inhibition in experiment [7] and in experiment [8] were -5.39% (inactive) and 4.68% (inactive), respectively.

Values taken from PubChem BioAssay.
